Assay results as given in the M2OR odorant receptor database.
Where a chain is given by its changes, count along the chain named.

How the values were obtained:
Settings in all cases: stereoisomer not certain
[1] = tested on: T1, OR6K3
T1 sequence (whole entry): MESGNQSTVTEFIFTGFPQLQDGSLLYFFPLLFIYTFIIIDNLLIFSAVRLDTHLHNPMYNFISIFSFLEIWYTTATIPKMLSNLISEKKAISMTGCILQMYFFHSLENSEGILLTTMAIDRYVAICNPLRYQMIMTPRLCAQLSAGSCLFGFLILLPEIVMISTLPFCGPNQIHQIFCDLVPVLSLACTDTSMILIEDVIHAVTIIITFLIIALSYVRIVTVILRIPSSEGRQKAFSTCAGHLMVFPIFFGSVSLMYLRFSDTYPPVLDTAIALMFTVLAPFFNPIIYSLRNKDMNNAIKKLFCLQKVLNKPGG
Summary of the method: (§1)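 Transient luciferase assays in mammalian cell lines were common, though methods varied by source. The values come from published papers and their supplementary material, with extra details from the original authors when needed. Responsive refers to a measured signal the original authors judged statistically different from baseline, and non-responsive (inactive) to the remainder.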

[2] = target: T2, OR6K6 (Homo sapiens) (UniProt Q8NGW6)
T2 sequence (whole entry): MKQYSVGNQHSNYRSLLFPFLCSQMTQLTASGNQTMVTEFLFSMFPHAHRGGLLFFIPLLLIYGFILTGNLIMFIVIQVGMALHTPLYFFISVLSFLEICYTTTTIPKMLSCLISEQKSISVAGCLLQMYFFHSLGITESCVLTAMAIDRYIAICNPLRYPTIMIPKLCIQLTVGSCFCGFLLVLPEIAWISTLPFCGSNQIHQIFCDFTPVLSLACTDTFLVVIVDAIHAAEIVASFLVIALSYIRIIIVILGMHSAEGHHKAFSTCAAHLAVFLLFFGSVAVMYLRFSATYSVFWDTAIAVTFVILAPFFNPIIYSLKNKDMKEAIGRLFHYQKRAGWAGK
Summary of the method: as §1

[3] = target: T3, OR6M1 (Homo sapiens) (UniProt Q8NGM8)
T3 sequence (whole entry): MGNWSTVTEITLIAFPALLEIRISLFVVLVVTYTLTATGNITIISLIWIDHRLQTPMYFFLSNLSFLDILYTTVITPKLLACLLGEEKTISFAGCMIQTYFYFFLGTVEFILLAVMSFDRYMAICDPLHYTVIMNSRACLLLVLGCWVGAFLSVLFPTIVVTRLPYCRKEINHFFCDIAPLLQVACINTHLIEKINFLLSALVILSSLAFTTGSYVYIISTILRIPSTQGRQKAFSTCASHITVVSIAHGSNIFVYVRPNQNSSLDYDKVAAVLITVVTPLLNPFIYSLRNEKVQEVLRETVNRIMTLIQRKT
Summary of the method: as §1

[4] = tested on: T4, OR6M1 R224C
T4 sequence (whole entry): T3 sequence (whole entry) with R224C
Summary of the method: as §1

[5] = tested on: T5, OR6M1 T276K
T5 sequence (whole entry): T3 sequence (whole entry) with T276K
Summary of the method: as §1

[6] = target: T6, OR6N1 (Homo sapiens) (UniProt Q8NGY5)
T6 sequence (whole entry): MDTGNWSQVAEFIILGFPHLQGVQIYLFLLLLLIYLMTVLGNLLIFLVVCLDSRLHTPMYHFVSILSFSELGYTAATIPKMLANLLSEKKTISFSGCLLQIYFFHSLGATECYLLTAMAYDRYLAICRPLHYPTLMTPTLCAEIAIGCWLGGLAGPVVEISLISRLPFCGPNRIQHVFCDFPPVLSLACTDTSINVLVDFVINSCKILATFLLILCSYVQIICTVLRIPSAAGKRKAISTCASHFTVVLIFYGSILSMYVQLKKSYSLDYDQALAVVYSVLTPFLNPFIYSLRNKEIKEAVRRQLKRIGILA
Summary of the method: as §1

[7] = target: T7, OR6N2 (Homo sapiens) (UniProt Q8NGY6)
T7 sequence (whole entry): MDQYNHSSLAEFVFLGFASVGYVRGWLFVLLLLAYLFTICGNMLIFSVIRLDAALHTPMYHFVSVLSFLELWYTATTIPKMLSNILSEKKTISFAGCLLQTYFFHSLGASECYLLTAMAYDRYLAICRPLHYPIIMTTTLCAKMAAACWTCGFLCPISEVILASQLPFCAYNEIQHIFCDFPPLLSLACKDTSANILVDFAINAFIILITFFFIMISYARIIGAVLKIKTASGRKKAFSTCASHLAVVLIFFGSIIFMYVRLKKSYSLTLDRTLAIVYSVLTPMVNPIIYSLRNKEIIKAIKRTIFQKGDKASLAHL
Summary of the method: as §1

[8] = target: T8, OR6P1 (Homo sapiens) (UniProt Q8NGX9)
T8 sequence (whole entry): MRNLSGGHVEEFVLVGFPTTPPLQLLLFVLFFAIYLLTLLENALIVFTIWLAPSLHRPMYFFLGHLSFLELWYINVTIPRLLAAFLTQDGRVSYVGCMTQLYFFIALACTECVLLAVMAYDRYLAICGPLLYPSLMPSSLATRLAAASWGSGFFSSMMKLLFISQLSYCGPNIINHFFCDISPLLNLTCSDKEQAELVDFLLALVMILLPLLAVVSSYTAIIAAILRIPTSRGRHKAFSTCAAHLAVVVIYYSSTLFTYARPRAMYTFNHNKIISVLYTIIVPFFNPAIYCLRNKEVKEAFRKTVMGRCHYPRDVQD
Summary of the method: as §1

[9] = target: T9, OR6Q1 (Homo sapiens) (UniProt Q8NGQ2)
T9 sequence (whole entry): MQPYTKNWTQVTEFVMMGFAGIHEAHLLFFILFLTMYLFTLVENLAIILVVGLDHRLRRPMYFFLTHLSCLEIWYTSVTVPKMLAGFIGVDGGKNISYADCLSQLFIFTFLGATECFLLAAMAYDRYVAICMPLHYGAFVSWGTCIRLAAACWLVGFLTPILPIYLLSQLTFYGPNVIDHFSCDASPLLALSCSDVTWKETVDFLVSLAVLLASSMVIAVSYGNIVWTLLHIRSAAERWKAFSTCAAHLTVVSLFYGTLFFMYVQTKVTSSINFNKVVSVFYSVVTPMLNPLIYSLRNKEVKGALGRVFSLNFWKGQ
Summary of the method: as §1

[10] = target: T10, OR6S1 (Homo sapiens) (UniProt Q8NH40)
T10 sequence (whole entry): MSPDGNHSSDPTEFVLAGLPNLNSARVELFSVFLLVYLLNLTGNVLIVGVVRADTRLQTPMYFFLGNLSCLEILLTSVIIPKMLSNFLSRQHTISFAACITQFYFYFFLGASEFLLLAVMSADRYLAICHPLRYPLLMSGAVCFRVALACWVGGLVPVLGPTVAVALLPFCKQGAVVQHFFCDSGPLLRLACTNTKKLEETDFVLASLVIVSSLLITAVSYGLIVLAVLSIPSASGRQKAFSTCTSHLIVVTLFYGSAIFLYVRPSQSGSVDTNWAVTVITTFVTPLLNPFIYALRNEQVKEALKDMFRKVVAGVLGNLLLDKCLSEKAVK
Summary of the method: as §1

[11] = tested on: T11, OR6S1 T42I V156I
T11 sequence (whole entry): T10 sequence (whole entry) with T42I, V156I
Summary of the method: as §1

[12] = target: T12, OR6T1 (Homo sapiens) (UniProt Q8NGN1)
T12 sequence (whole entry): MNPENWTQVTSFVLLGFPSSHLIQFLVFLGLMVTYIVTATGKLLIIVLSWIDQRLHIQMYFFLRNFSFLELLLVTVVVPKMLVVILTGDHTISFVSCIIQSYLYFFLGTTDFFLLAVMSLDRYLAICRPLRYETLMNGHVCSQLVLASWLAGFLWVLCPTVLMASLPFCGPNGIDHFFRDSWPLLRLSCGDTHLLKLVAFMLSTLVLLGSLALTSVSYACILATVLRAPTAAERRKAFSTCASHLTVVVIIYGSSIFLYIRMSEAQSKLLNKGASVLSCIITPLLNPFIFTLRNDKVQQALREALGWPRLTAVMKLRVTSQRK
Summary of the method: as §1

[13] = tested on: T13, OR6T1 N2D
T13 sequence (whole entry): T12 sequence (whole entry) with N2D
Summary of the method: as §1

[14] = target: T14, OR6V1 (Homo sapiens) (UniProt Q8N148)
T14 sequence (whole entry): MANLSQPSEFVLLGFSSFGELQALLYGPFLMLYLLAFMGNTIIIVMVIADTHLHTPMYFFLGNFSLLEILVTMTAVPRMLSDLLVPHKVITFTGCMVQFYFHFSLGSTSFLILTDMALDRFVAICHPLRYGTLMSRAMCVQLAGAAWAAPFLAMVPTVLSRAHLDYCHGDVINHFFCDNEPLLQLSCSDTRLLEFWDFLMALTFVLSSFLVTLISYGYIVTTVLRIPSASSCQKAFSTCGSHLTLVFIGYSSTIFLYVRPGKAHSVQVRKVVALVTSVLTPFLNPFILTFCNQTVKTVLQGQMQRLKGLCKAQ
Summary of the method: as §1

[15] = target: T15, OR6X1 (Homo sapiens) (UniProt Q8NH79)
T15 sequence (whole entry): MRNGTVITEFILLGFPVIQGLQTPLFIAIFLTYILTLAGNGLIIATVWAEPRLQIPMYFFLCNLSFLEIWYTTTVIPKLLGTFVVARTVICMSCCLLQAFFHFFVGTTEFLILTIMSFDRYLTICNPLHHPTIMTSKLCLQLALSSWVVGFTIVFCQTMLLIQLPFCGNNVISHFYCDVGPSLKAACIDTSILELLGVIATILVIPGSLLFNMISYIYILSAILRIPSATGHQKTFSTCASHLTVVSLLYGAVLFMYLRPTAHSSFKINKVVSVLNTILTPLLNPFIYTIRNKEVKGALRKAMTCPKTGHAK
Summary of the method: as §1

[16] = target: T16, OR6Y1 (Homo sapiens) (UniProt Q8NGX8)
T16 sequence (whole entry): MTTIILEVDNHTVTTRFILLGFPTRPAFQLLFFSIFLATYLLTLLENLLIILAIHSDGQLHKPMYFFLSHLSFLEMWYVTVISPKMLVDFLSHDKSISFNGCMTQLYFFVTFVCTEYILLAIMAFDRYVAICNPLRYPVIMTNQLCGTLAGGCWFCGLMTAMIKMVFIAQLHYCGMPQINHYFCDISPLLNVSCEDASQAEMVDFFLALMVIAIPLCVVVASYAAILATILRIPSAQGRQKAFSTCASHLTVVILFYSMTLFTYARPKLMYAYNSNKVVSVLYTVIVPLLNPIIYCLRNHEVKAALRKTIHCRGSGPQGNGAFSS
Summary of the method: as §1

[17] = target: T17, OR7A10 (Homo sapiens) (UniProt O76100)
T17 sequence (whole entry): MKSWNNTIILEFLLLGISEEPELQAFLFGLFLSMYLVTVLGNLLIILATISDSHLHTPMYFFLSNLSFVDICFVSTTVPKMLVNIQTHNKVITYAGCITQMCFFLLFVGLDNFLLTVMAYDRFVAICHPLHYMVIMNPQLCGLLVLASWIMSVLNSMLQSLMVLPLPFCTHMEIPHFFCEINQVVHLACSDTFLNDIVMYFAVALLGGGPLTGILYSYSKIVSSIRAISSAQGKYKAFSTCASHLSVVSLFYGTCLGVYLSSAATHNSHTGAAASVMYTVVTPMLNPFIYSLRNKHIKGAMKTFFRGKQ
Summary of the method: as §1

[18] = target: T18, OR7A17 (Homo sapiens) (UniProt O14581)
T18 sequence (whole entry): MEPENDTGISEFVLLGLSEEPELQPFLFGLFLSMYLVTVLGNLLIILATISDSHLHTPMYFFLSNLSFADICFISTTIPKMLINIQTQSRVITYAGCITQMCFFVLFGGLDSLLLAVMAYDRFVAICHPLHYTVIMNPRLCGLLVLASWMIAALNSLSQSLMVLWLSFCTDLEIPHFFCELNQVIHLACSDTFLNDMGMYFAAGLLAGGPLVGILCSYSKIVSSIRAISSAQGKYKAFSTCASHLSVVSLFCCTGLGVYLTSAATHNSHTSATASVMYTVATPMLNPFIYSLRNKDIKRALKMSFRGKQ
Summary of the method: as §1

[19] = target: T19, OR7A5 (Homo sapiens) (UniProt Q15622)
T19 sequence (whole entry): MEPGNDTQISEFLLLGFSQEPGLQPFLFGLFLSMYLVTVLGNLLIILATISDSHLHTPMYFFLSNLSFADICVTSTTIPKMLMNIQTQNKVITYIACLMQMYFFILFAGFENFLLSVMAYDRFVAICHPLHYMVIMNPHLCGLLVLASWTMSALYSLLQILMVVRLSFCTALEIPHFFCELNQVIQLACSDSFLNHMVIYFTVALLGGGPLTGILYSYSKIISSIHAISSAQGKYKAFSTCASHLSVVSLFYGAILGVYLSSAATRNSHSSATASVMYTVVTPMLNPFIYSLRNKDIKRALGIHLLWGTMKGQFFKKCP
Summary of the method: as §1

[20] = target: T20, OR6K3 (Homo sapiens) (UniProt Q8NGY3)
T20 sequence (whole entry): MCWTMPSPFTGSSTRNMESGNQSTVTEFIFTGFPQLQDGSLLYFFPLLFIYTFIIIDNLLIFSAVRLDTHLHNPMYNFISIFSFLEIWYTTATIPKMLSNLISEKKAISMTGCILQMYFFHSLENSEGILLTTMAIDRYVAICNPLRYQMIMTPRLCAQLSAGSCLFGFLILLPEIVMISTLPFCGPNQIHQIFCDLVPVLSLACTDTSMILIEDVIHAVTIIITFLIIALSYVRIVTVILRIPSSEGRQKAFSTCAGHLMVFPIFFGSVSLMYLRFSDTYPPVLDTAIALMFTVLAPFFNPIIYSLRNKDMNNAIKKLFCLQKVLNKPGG
Summary of the method: as §1

Measured: odorant receptor agonist call;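 note: active if original authors judged signal statistically different from baseline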

CC1=C(O)C(=O)C(C)O1 (stereo not given)
not listed: [20]
inactive: all other assays above

CCCCCCC=CCCC=O
not listed: [1] | [4]
inactive: all other assays above

CCC1OC(C)=C(O)C1=O (stereo not given)
not listed: [20]
inactive: all other assays above

CC(=O)c1c(C)c([N+](=O)[O-])c(C(C)(C)C)c([N+](=O)[O-])c1C
not listed: [1] | [4] | [5] | [11] | [13]
inactive: all other assays above

CCCCCC(S)C(C)CO (stereo not given)
not listed: [1] | [4] | [5] | [11] | [13]
inactive: all other assays above

CC1=NC(C)C(C)S1 (stereo not given)
not listed: [20]
inactive: all other assays above

CCC(S)C(C)CO (stereo not given)
not listed: [1] | [4] | [5] | [11] | [13]
inactive: all other assays above

CCCCCC(=O)C(C)C(C)=O (stereo not given)
not listed: [1] | [4] | [5] | [11] | [13]
inactive: all other assays above
